From ChEMBL document CHEMBL1125014, “Synthesis and structure-activity relationships of new 9-N-alkyl derivatives of 9(S)-erythromycylamine” (1990) come the findings set out here.

The term ED50 denotes the dose at which the effect has come halfway, by size or by number of responders. A low value points to an effect at a small dose.

Format in all cases: functional
Assay [1] relates to Staphylococcus aureus. The assay is described as follows: MIC value measured against staphylococcus aureus X1.
Assay [2] has as its system Haemophilus influenzae. Briefly: MIC value was measured against haemophilus influenzae. The procedure, abridged:
(§1)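 Susceptibility determined by standard agar-dilution method against a panel of bacterial strains.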

Assay [3] deals with Streptococcus pyogenes. Briefly: MIC value measured against streptococcus pyogenes C203.
Assay [4] relates to Enterococcus faecalis. Briefly: MIC value was measured against streptococcus faecalis.
In assay [5] the test system is Staphylococcus epidermidis. The assay is described as follows: microbe, parasite or virus in culture.
Assay [6] relates to Haemophilus influenzae. Briefly: MIC value was measured against haemophilus influenzae CL.
The test system of assay [7] is Staphylococcus aureus. The assay is described as follows: Effective dose against mice infected with Staphylococcus aureus after peroral administration (in vivo). The conditions noted are these: in Mus musculus, po.
The species entered for assay [8] is Mus musculus. The assay is described as follows: ED50 value was measured against streptococcus pyogenes infection in mice. The procedure, abridged:
(§2)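 Infected mice were dosed orally or subcutaneously at 1 and 5 h postinfection, 0.25 mL of antibiotic solution in 10% aqueous ethanol per dose. Tartaric acid was added where needed for solubility. Several dose concentrations were tested to give the ED50.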

Assay [9] has as its system Streptococcus pneumoniae. The assay is described as follows: MIC value measured against streptococcus pneumoniae Park1.
Assay [10] deals with Streptococcus pneumoniae. The assay is described as follows: Effective dose against mice infected with streptococcus pneumoniae after peroral administration (in vivo). Conditions: in Mus musculus, po.
For assay [11], the system named is Streptococcus pyogenes. The assay is described as follows: Effective dose against mice infected with streptococcus pyogenes after peroral administration (in vivo). Conditions: in Mus musculus, po.
Assay [12] concerns Mus musculus. The assay is described as follows: ED50 value was measured against streptococcus pneumoniae after sc administration in mice (in vivo, in experiment 2). The procedure, abridged: as §2
Assay [13] has as its system Mus musculus. Briefly: ED50 value was measured against streptococcus pyogenes after po administration in mice (in vivo, in experiment 2). The procedure, abridged: as §2
Assay [14] has as its system Mus musculus. The assay is described as follows: ED50 value was measured against staphylococcus aureus after po administration in mice (in vivo, in experiment 2). The gist of the method:
as §2

Assay [15] concerns Mus musculus. Briefly: ED50 value was measured against streptococcus pneumoniae after po administration in mice (in vivo, in experiment 2). The procedure, abridged:
as §2

For assay [16], the system named is Mus musculus. Briefly: ED50 value was measured against streptococcus pyogenes after sc administration in mice (in vivo, in experiment 2). The gist of the method:
as §2

Assay [17] concerns Mus musculus. Briefly: ED50 value was measured against staphylococcus aureus after sc administration in mice (in vivo, in experiment 2). The gist of the method:
as §2

The subject of assay [18] is Mus musculus. The assay is described as follows: ED50 value was measured against streptococcus pyogenes after sc administration in mice (in vivo, in experiment 3). The procedure, abridged:
as §2

Assay [19] concerns Mus musculus. The assay is described as follows: ED50 value was measured against streptococcus pyogenes after po administration in mice (in vivo, in experiment 3). The procedure, abridged:
as §2

Assay [20] has as its system Mus musculus. The assay is described as follows: ED50 value was measured against staphylococcus aureus after sc administration in mice (in vivo, in experiment 3). The procedure, abridged:
as §2

Assay [21] has as its system Mus musculus. Briefly: ED50 value was measured against streptococcus pneumoniae after po administration in mice (in vivo, in experiment 3). The procedure, abridged:
as §2

Assay [22] relates to Streptococcus pneumoniae. Briefly: MIC value was measured against streptococcus pneumoniae park1. The procedure, abridged: as §1
Assay [23] relates to Mus musculus. Briefly: ED50 value was measured against streptococcus pneumoniae after sc administration in mice (in vivo, in experiment 3). The gist of the method: as §2
Assay [24] concerns Enterococcus faecalis. Briefly: MIC value was measured against streptococcus faecalis X66. The gist of the method: as §1
Assay [25] has as its system Mus musculus. The assay is described as follows: ED50 value was measured against staphylococcus aureus after po administration in mice (in vivo, in experiment 3). The gist of the method: as §2

Converted amounts (≈) assume the structure as drawn.

On to `CCCCC/C=C\CCCN[C@@H]1[C@H](C)[C@@H](O)[C@](C)(O)[C@@H](CC)OC(=O)[C@H](C)[C@@H](OC2CC(C)(OC)C(O)C(C)O2)[C@H](C)[C@@H](OC2OC(C)CC(N(C)C)C2O)[C@](C)(O)C[C@H]1C` (stereo not given in full), for which the MIC in the assay on Staphylococcus aureus [1] was 0.25 µg/mL (≈ 0.286 µM); in the assay on Haemophilus influenzae [2] it was 2 µg/mL (≈ 2.29 µM); in the assay with Streptococcus pyogenes [3] it was 0.008 µg/mL (≈ 0.00916 µM); against Enterococcus faecalis [4] it was 0.25 µg/mL (≈ 0.286 µM); in [5] it was 0.12 µg/mL (≈ 0.137 µM); in the assay with Haemophilus influenzae [6], 2 µg/mL (≈ 2.29 µM).
For `CC[C@H]1OC(=O)[C@H](C)[C@@H](OC2CC(C)(OC)C(O)C(C)O2)[C@H](C)[C@@H](OC2OC(C)CC(N(C)C)C2O)[C@](C)(O)C[C@@H](C)[C@H](NCCCSC)[C@H](C)[C@@H](O)[C@]1(C)O` (stereo not given in full), the 50% effective dose (ED50) in the assay on Staphylococcus aureus [7] came to 50 mg/kg; in the assay listed under Mus musculus [8] it was 7 mg/kg; with Streptococcus pneumoniae [10] it was 18 mg/kg. Moreover, the MIC was found to be 4 µg/mL (≈ 4.86 µM) with Haemophilus influenzae [2]; 0.015 µg/mL (≈ 0.0182 µM) against Streptococcus pyogenes [3]; 0.015 µg/mL (≈ 0.0182 µM) in the assay with Streptococcus pneumoniae [9]; 0.5 µg/mL (≈ 0.607 µM) in assay [5]; 4 µg/mL (≈ 4.86 µM) against Haemophilus influenzae [6].
Consider `CC[C@H]1OC(=O)[C@H](C)[C@@H](OC2CC(C)(OC)C(O)C(C)O2)[C@H](C)[C@@H](OC2OC(C)CC(N(C)C)C2O)[C@](C)(O)C[C@@H](C)[C@H](NCCCOC)[C@H](C)[C@@H](O)[C@]1(C)O` (stereo not given in full), for which the ED50 in the assay on Staphylococcus aureus [7] was found to be 16 mg/kg; in the assay with Streptococcus pyogenes [11], 14 mg/kg; in the assay on Mus musculus [12], 8.3 mg/kg; in the assay on Mus musculus [13] it was 19 mg/kg; with Mus musculus [14] it was 36 mg/kg; in the assay on Mus musculus [15], 17 mg/kg. Also, the ED50 with Mus musculus [16] is 2.1 mg/kg; in the assay with Streptococcus pneumoniae [10] it was 16 mg/kg; in the assay with Mus musculus [17], 3.7 mg/kg. The MIC came to 0.5 µg/mL (≈ 0.62 µM) against Staphylococcus aureus [1]; 0.5 µg/mL (≈ 0.62 µM) in the assay on Haemophilus influenzae [2]; 0.06 µg/mL (≈ 0.0743 µM) with Streptococcus pyogenes [3]; 0.03 µg/mL (≈ 0.0372 µM) with Streptococcus pneumoniae [9]; 0.5 µg/mL (≈ 0.62 µM) in assay [5]; 0.5 µg/mL (≈ 0.62 µM) with Haemophilus influenzae [6].
As for `CC[C@H]1OC(=O)[C@H](C)[C@@H](OC2CC(C)(OC)C(O)C(C)O2)[C@H](C)[C@@H](OC2OC(C)CC(N(C)C)C2O)[C@](C)(O)C[C@@H](C)[C@H](NC2CCCCC2)[C@H](C)[C@@H](O)[C@]1(C)O` (stereo not given in full), the MIC against Staphylococcus aureus [1] was found to be 0.5 µg/mL (≈ 0.612 µM); against Streptococcus pyogenes [3] it was 0.06 µg/mL (≈ 0.0734 µM); in the assay on Enterococcus faecalis [4] it was 0.25 µg/mL (≈ 0.306 µM); in the assay with Streptococcus pneumoniae [9] it was 0.03 µg/mL (≈ 0.0367 µM); in assay [5], 0.5 µg/mL (≈ 0.612 µM); against Haemophilus influenzae [6] it was 4 µg/mL (≈ 4.9 µM).
In the case of `CCC1N[C@@H]2[C@H](C)[C@@H](O1)[C@](C)(O)[C@@H](CC)OC(=O)[C@H](C)[C@@H](OC1CC(C)(OC)C(O)C(C)O1)[C@H](C)[C@@H](OC1OC(C)CC(N(C)C)C1O)[C@](C)(O)C[C@H]2C` (stereo not given in full), the ED50 with Staphylococcus aureus [7] was 34 mg/kg; with Streptococcus pyogenes [11], 35 mg/kg; in the assay on Mus musculus [18], less than 0.6 mg/kg; in the assay with Mus musculus [19] it was 19 mg/kg; in the assay on Mus musculus [20], 0.8 mg/kg; in the assay with Mus musculus [21], 17 mg/kg. For the same compound, the ED50 in the assay on Mus musculus [23] was less than 0.6 mg/kg; in the assay with Mus musculus [25] it was 20 mg/kg; in the assay on Streptococcus pneumoniae [10], 30 mg/kg. Besides, the MIC in the assay on Staphylococcus aureus [1] is 0.5 µg/mL (≈ 0.645 µM); in the assay with Streptococcus pyogenes [3] it was 0.12 µg/mL (≈ 0.155 µM); in assay [5] it was 0.5 µg/mL (≈ 0.645 µM); against Streptococcus pneumoniae [22], 0.12 µg/mL (≈ 0.155 µM); in the assay on Haemophilus influenzae [6] it was 8 µg/mL (≈ 10.3 µM); in the assay with Enterococcus faecalis [24] it was 0.5 µg/mL (≈ 0.645 µM).
